The target of one test is T1, CBX2 (Homo sapiens, UniProt Q14781).
T1 sequence (Q14781 9-66): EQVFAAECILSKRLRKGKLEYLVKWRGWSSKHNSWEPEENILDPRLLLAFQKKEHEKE
Briefly: TR-FRET competition assay, CBX2 chromodomain with UNC4195 tracer. The format is binding. Put shortly:
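His-tagged protein, biotinylated tracer and TR-FRET reagent (Eu-streptavidin, anti-6X-His ULight antibody) premixed in 20 mM Tris pH 7.5, 150 mM NaCl, 0.05% Tween 20, 2 mM DTT. Added to plates pre-stamped from 10 mM DMSO stocks (100X). Shaken 1 min, spun 1000 x g 2 min, 1 h dark. DMSO and competitor full-column controls per plate. Follow-up used 10-point threefold dilutions and a four-parameter fit for IC50.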
For orientation: In TR-FRET formats the signal depends on donor and acceptor labels being close together.

The next test deals with T2, CBX7 (Homo sapiens, UniProt O95931).
T2 sequence (O95931 8-62): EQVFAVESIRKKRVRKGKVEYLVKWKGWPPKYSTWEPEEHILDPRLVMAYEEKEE
Nature of the test: TR-FRET competition assay, CBX7 chromodomain with UNC4195 tracer. The format is binding.

In test [1] the target is T3, MPP8 (Homo sapiens, UniProt Q99549).
T3 sequence (Q99549 55-116): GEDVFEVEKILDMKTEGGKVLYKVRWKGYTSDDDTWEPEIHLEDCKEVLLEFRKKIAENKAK
Nature of the test: TR-FRET competition assay, MPP8 chromodomain with H3K9me3 tracer. The format is binding. A digest of the protocol:
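His-tagged protein plus biotinylated tracer peptide with Eu-streptavidin and anti-6X-His ULight antibody, in 20 mM Tris pH 7.5, 150 mM NaCl, 0.05% Tween 20, 2 mM DTT; 10 µL total. Test compound: 16-point threefold dilution in buffer, in triplicate. Mixed, centrifuged, equilibrated 1 h in the dark, then read. Percent inhibition relative to DMSO (0%) and 100 µM competitor (100%); four-parameter fit gives IC50.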

In another test the target is CBX5 (Homo sapiens, UniProt P45973). The conditions noted are these: affinity of CBX5 for H3K9me3; cited from earlier work.
CBX5, sequence (P45973 18-75): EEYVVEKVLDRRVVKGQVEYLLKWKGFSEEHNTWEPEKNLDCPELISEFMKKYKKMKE
The target of test [2] is T3, MPP8. The conditions noted are these: MPP8 binding the tracer peptide H3K9me3; cited from earlier work.

Square brackets hold non-standard residues; d marks the D form. Peptide text beside a SMILES is read from it. * marks the point of attachment. Benzoyl(4-tBu) = CC(C)(C)c1ccc(C(=O)*)cc1; Lys(Et2) = CCN(CC)CCCC[C@H](N)C(=O)O

A word on the IC50: it is the concentration at which inhibition is half-maximal. High values mean weaker potency, low ones greater potency. A word on the inhibition: it is the relative decrease from the control value, in per cent. As for `CCN(CC)CCCC[C@H](NC(=O)[C@H](CC(C)C)NC(=O)[C@H](C)NC(=O)[C@H](Cc1ccccc1)NC(=O)c1ccc(C(C)(C)C)cc1)C(=O)N[C@@H](CO)C(=O)OC` [UNC3866] ({Benzoyl(4-tBu)}-FAL[Lys(Et2)]S-OMe), the IC50 at CBX2 amounted to 1500 nM; at CBX7 it was 60 nM; on MPP8 [1], 1000 nM. In addition, the inhibition at CBX2 (single-dose 25 µM, pilot screen in duplicate, 100% = 100 µM UNC3866) was 100%.

As usually defined, the Kd is the concentration at which binding is half-saturated. For “ARTKQTARK(Me3)STGGKAPRKQL-K(Biotin)-NH2 [H3K9me3]”, the Kd on CBX5 was about 30000 nM. The affinity result on MPP8 [2] is given as “sub-micromolar”.

The record behind these values is PMC6586500 (SLAS discovery : advancing life sciences R & D, 2019).
